These results are taken from paper PMC10246735 (European journal of medicinal chemistry, 2023).

The structures appear in SMILES notation.

Data set [1] has as its system LNCaP (AR+) androgen-sensitive human prostate adenocarcinoma cells. Nature of the data set: MTT antiproliferative activity assay on LNCaP cells. The class given is cell-based. A general note: Formazan colour is commonly taken as a measure of viable cells.
The test system of data set [2] is PC3 (AR−) androgen-insensitive human prostate adenocarcinoma cells. Nature of the data set: MTT antiproliferative activity assay on PC3 cells. The format is cell-based. Conditions: 48 h, read-out: IC50 (concentration of drug inhibiting cell growth by 50%), PC3 (AR−).
The next data set addresses recombinant CYP3A4 (Homo sapiens, UniProt P08684). Nature of the data set: Equilibrium spectral titration of recombinant CYP3A4. Conditions: for high spin content: estimated at the end of equilibrium titrations relative to azamulin-bound CYP3A4 (100% high-spin conversion); for Kd: read-out: S50, ligand concentration at half-saturation (equivalent to Kd), 0.1 M phosphate buffer, pH 7.4; for Kd / nH, Hill coefficient: sigmoidal fittings to titration plots, mean of three ± SD. The format is binding. A digest of the protocol: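 Codon-optimized full-length human CYP3A4 (1.5–2 μM) in 0.1 M phosphate buffer, pH 7.4, with 20% glycerol and 1 mM dithiothreitol, at ambient temperature. DMSO-dissolved ligand added in small aliquots (final solvent <2%). Titration plots were built from difference absorbance spectra. Sigmoidal fits gave S50 (half-saturation ligand concentration, equivalent to Kd) and Hill coefficient; hyperbolic fits gave Kd.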

Chain of recombinant CYP3A4 (P08684 whole entry): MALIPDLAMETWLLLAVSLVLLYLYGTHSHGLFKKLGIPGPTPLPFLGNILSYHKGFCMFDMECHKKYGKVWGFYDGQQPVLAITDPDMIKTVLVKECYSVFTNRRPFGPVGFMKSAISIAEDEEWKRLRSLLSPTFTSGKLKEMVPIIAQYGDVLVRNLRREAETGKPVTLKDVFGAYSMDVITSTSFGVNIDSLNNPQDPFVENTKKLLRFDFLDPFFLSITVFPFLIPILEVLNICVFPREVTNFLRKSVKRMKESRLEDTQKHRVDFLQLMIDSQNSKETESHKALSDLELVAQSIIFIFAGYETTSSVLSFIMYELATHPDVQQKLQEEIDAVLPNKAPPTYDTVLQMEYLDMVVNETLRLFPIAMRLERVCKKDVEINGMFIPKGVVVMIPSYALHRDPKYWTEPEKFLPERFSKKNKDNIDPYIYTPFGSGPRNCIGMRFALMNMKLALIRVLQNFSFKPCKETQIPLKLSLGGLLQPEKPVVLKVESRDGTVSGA

In the case of `CC(=O)O[C@]1(C(C)=O)CC[C@H]2[C@@H]3C=C(Cl)C4=CC(=O)[C@@H]5C[C@@H]5[C@]4(C)[C@H]3CC[C@@]21C` [CPA, cyproterone acetate, reference compound], the IC50 in data set [1] (Homo sapiens, LNCaP/AR, 48 h, read-out: IC50 (concentration of drug inhibiting cell growth by 50%), LNCaP (AR+)) is 40.7 µM; in data set [2], 84.3 µM.
As to `C=CC[C@]1(O)CC[C@H]2[C@@H]3CCC4=CC(=O)CC[C@]4(C)[C@H]3CC[C@@]21C` [Compound 10, 17α-allyl-androst-4-en-3-one-17β-ol], on recombinant CYP3A4, the high spin content is listed as 70 ± 2%; the Kd came out at 22 ± 4 µM; the “nH, Hill coefficient” value is 1.52 ± 0.02.
As for `C[C@]12CCC(=O)C=C1CC[C@@H]1[C@@H]2CC[C@@]2(C)[C@H]1CC[C@@]2(O)C/C=C/C[C@]1(O)CC[C@H]2[C@@H]3CCC4=CC(=O)CC[C@]4(C)[C@H]3CC[C@@]21C` [Compound 11, ((E)-17,17’-(but-2-ene-1,4-diyl))bis(androst-4-en-3-one-17β-ol)], in data set [1] (LNCaP (AR+) cells, ratio of IC50), the “fold more potent than the reference drug CPA” value is given as ~ 3.5 times. Further, the “fold more potent on AR+ LNCaP than AR− PC3 cells” value in data set [1] (ratio of IC50 PC3 / LNCaP) is on record as ~ 3.7 times. Further, the high spin content at recombinant CYP3A4 was 92 ± 4%. On recombinant CYP3A4 (ratio of Kd), the “fold higher affinity for CYP3A4 compared to 15” value is on record as 40 fold.
Turning to `C=CC[C@]1(O)CC[C@H]2[C@@H]3CC[C@H]4CC(=O)CC[C@]4(C)[C@H]3CC[C@@]21C` [Compound 14, 17α-allyl-androst-3-one-17β-ol], at recombinant CYP3A4, the high spin content was 71 ± 3%; the Kd was 17 ± 2 µM; the “nH, Hill coefficient” value was 1.76 ± 0.06.
As to `C[C@]12CCC(=O)C[C@@H]1CC[C@@H]1[C@@H]2CC[C@@]2(C)[C@H]1CC[C@@]2(O)C/C=C/C[C@]1(O)CC[C@H]2[C@@H]3CC[C@H]4CC(=O)CC[C@]4(C)[C@H]3CC[C@@]21C` [Compound 15, ((E)-17,17’-(but-2-ene-1,4-diyl))bis(androst-3-one-17β-ol)], the high spin content at recombinant CYP3A4 is 33 ± 3%.
